Screens (PubChem BioAssay)
HCV core dimer: blocks dimerization of HCV core protein; hit rate 0.33% among 300,000; inhibition, % at 5 µM; AID 1899; TR-FRET GST/Flag-core106 dimerization, 1536-well;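 active = inhibition above the mean of all tested compounds plus 3 SD, set per screening campaign, cut at about 45% in these data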
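Test system: GST/Flag-tagged HCV core106 proteins; Medium: KF-containing HEPES buffer, pH 7.45, DTT, CHAPS, BSA; Times: compound-protein-antibody incubation 4 h at 22.5 °C; Detection: TR-FRET 671 and 617 nm emission; Benchmarks: wells lacking GST-core106 and wells with excess unlabelled core106.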
ASAP1 GAP inh: ASAP1 ArfGAP inhibition. inhibition, % at 16.5 µM. hit rate 0.19% among 360,000. AID 624377. Q9ULH1. ASAP1-stimulated ARF1 GTP hydrolysis, GDP FP detection; in the data active = inhibition above about 25%;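 also: 0% = vehicle with enzyme and substrate and 100% = no enzyme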
GC-A act: GC-A (human) enzyme activation. P16066. HEK293 GC-A cells, cGMP TR-FRET, EC30 ANP; 0% at EC30 ANP, 100% saturating ANP. activation, % at 10 µM. hit rate 0.14% among 370,000. AID 1671463; in the data active = activation above about 40%
ARFGAP1 inhibitor: rat ARFGAP1 inhibition; Q62848; Arfgap1-stimulated ARF1 GTP hydrolysis, GDP FP detection; inhibition, % at 16.5 µM; hit rate 0.26% among 360,000;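 active = inhibition above a per-plate limit, mean inhibition of low control wells plus 3 SD, cut at about 25% in these data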;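 also: 0% = DMSO wells with enzyme and 100% = wells lacking Arfgap1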
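Material: rat Arfgap1 GAP domain (His6, aa 1-136), purified enzyme. Also added: human ARF1(Δ1-17)-GTP substrate. Compound dosing: 16.5 µM single point, 1.26% DMSO. Timing: enzyme reaction 120 min at 25 °C after 20 min preincubation. Signal: GDP detection by fluorescence polarization. Read-out basis: percent inhibition of GAP-stimulated GDP formation, scaled between DMSO and no-Arfgap1 medians.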
Fh CTSL1 inh: blocks F. hepatica cathepsin L1 in PFM18AAP counter-screen. hit rate 0.49% among 300,000. inhibition, % at 5.96 µM. recombinant F. hepatica cathepsin L1, Z-Leu-Arg-MCA fluorescence;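 active = inhibition above the mean of all tested compounds plus 3 SD, set per screening campaign, cut at about 17% in these data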;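 also: 0% = plate median of test compound wells and 100% = 1 µM Z-Phe-Ala-diazomethylketone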
NPR2 activator: GC-B (human) receptor activation | HEK293-GC-B cells, CNP EC30, cGMP TR-FRET; 0% at EC30 CNP, 100% saturating CNP | hit rate 0.11% among 370,000 | AID 1920062 | activation, % at 10 µM | P20594;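 active = activation at 10 µM reaching about 35% in either raw or pattern-adjusted values, limit read from the data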
Numbers without * were called inactive; . = no result given. Rows were chosen to be rich in hits. Some 1.2% of all compounds tested hit in one or more screens of this group.

SMILES	HCV core dimer	ASAP1 GAP inh	GC-A act	ARFGAP1 inhibitor	Fh CTSL1 inh	NPR2 activator
COc1ccc(-n2c(SCC(=O)Nc3cc(C)on3)nc3ccc(O)cc3c2=O)cc1OC	-14	3	58*	3	7	-2
Cc1ccccc1C1C(C#N)=C2N=C(N)c3ccccc3N2C2=C1C(=O)CCC2 (stereo not given)	2	-11	28	1	-2	38*
S=c1[nH]ncn2c1cc1oc3ccccc3c12	64*	-1	14	-10	4	4
Cc1c(N=C2N=C(NC(=O)c3ccc(F)cc3)c3ccccc32)c(=O)n(-c2ccccc2)n1C	2	12	58*	7	-5	-4
CC(=O)Oc1ccc(/C=C2\N=C(C3CCCCC3)OC2=O)cc1	-3	8	2	9	23*	-4
CCC(C)(C(=O)NC1CCCC1)N(C)C(=O)Cc1c[nH]c2ccccc12 (stereo not given)	-2	-3	-2	4	-3	2
Cc1nn(-c2ccccc2)c(Cl)c1/C=N\NC(=O)c1cncc(Br)c1	7	2	3	-8	1	0
CCCCCCn1c(N2CCCC2)nc2c1c(=O)[nH]c(=O)n2C	-7	-7	-8	2	-3	-4
O=c1c2ccccc2nc(/C=C/c2c[nH]c3ccccc23)n1CCO	4	0	6	10	2	9
O=C(Nc1sc2c(c1-c1nc3ccccc3s1)CCNC2)C(F)F	.	.	7	.	.	-1
Cc1cccc(-n2nnnc2SCC(=O)NCCN2C(=O)CSC2=O)c1	-1	-1	4	-2	1	4
O=C1NCCN1C(=O)c1ccco1	-3	-3	8	10	21*	0
Cc1nc(SCc2cccc(F)c2)[nH]c(=O)c1C#N	1	-7	2	0	-3	-3
CC(C)[C@H](NC(=O)[C@H](CCCN=C(N)N)NC(=O)NC(Cc1ccccc1)C(=O)O)C(=O)NC(C=O)CCCN=C(N)N (stereo not given in full)	7	-12	-28	13	112*	-4
CCOC(=O)c1c(NC(=O)CCl)sc(CN(C)C)c1-c1ccccc1	16	-2	-41	4	22*	4
COc1cccc(OC)c1OCCCOc1cccc2cccnc12	-1	-12	1	6	-3	3
COc1ccc(CN(CCC(c2ccccc2)c2ccco2)C(=O)c2ccco2)cc1 (stereo not given)	38	14	12	-1	23*	15
Cc1cc(C)c(NC(=S)NC(=O)c2ccccc2)cc1C	.	1	-5	-9	.	0
CC(=O)Nc1ccc(C(=O)NCC2(N3CCCCC3)CCCCC2)cc1	-5	-5	1	-5	21*	2
CCOC(=O)c1c(C)[nH]c(C(=O)COC(=O)CNC(=O)C2CCCCC2)c1C	3	-1	0	-8	27*	1
COc1ccc(Cl)cc1C(=O)NNC(=O)c1ccc(F)c(S(=O)(=O)N2CCOCC2)c1	.	-5	0	-2	.	-1
O=C(Nc1nnc(C2CC2)s1)C1Cc2ccccc2CN1S(=O)(=O)c1cccs1 (stereo not given)	67*	-5	2	8	-4	4
O=C(c1ccco1)N(CCC(c1ccccc1)c1ccco1)Cc1ccccc1 (stereo not given)	41	-11	-1	3	31*	-1
CC(NC(=O)/C(C#N)=C/c1ccc(Cl)c([N+](=O)[O-])c1)c1ccccc1 (stereo not given)	12	15	55*	-2	0	0
CCOc1ccc(-c2cc(C)n3nc(C(N)=O)cc3n2)cc1	50*	-6	6	7	-1	-2
COC(=O)CSc1nnc2n1C(C)(C)Cc1ccccc1-2	0	6	1	5	3	-6
Nc1nc2c(ncn2[C@@H]2O[C@H](C(=O)N[C@H](Cc3ccccc3)C(=O)NCc3ccc4c(c3)OCO4)[C@@H](O)[C@H]2O)c(=O)[nH]1	.	-2	31	-7	.	37*
